Among the data in ChEMBL document CHEMBL1127799, “Derivatives of a novel cyclopeptolide. 1. Synthesis, antifungal activity, and structure-activity relationships” (1994) are MIC values, retold here.

Values after ≈ are worked out from the molar mass of the structure shown.

What all share (format): functional
For experiment [1], the system named is Candida albicans. The experiment in a line: Tested for minimum inhibitory concentration against Candida albicans 124 (Candida albicans) at pH of 4.5. The method in brief: (§1)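 Broth microdilution in malt extract broth, initial pH 4.5 or 6.5, with 1×10^3 CFU per 0.2 mL well of thawed stored cultures. Compound stocks were made in 5% DMSO/0.2% Tween 80 and diluted to final 0.05–100 μg/mL. Plates were incubated 48 h at 30 °C and read macroscopically. MIC was the lowest concentration with no detectable growth. Vehicle-only wells served as controls.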

The test system of experiment [2] is Candida albicans. The experiment is described as follows: Tested for minimum inhibitory concentration against Candida albicans 124 (Candida albicans) at pH of 6.5. The method in brief: as §1
The test system of experiment [3] is Meyerozyma guilliermondii. The experiment is described as follows: Tested for minimum inhibitory concentration against Candida guilliermondii 80 (C.g) at pH of 6.5. Put shortly:
as §1

The subject of experiment [4] is Meyerozyma guilliermondii. The experiment in a line: Tested for minimum inhibitory concentration against Candida guilliermondii 80 (C.g) at pH of 4.5. The method in brief: as §1
The test system of experiment [5] is Pichia kudriavzevii. The experiment is described as follows: Tested for minimum inhibitory concentration against Candida krusei 132 (C.k) at pH of 4.5. Put shortly: as §1
The test system of experiment [6] is Pichia kudriavzevii. The experiment is described as follows: Tested for minimum inhibitory concentration against Candida krusei 132 (C.k) at pH of 6.5. Put shortly:
as §1

The test system of experiment [7] is Candida tropicalis. The experiment is described as follows: Tested for minimum inhibitory concentration against Candida tropicalis 43 (C.t) at pH of 4.5. Put shortly:
as §1

The test system of experiment [8] is Candida tropicalis. The experiment in a line: Tested for minimum inhibitory concentration against Candida tropicalis 43 (C.t) at pH of 6.5. The method in brief:
as §1

Broadly, the MIC is the lowest concentration that inhibits growth of the organism. Higher therefore signals a less susceptible organism. With `CC[C@@H](C)[C@H]1C(=O)NCC(=O)N(C)[C@@H](C(C)C)C(=O)N[C@@H](Cc2ccc(OC)cc2)C(=O)O[C@H](C)C(=O)N2CCCC[C@H]2C(=O)N(C)[C@@H](C(C)C)C(=O)N[C@@H](C(C)C)C(=O)N(C)[C@@H](CCN=[N+]=[N-])C(=O)N(C)[C@@H]([C@@H](C)CC)C(=O)N1C`, the MIC (with Candida albicans [1]; against Candida albicans [2]; in experiment [3]; in experiment [4]; against Pichia kudriavzevii [5]; in the experiment with Pichia kudriavzevii [6]) was above 100 µg/mL each time. Moreover, the MIC in the experiment on Candida tropicalis [7] and against Candida tropicalis [8] was above 100 µg/mL throughout.

As to `CC[C@@H](C)[C@H]1C(=O)NCC(=O)N(C)[C@@H](C(C)C)C(=O)N[C@@H](Cc2ccc(OC)cc2)C(=O)O[C@H](C)C(=O)N2CCCC[C@H]2C(=O)N(C)[C@@H](C(C)C)C(=O)N[C@@H](C(C)C)C(=O)N(C)[C@@H](CCOC(=O)CCC(=O)O)C(=O)N(C)[C@@H]([C@@H](C)CC)C(=O)N1C`, the MIC (in the experiment on Candida albicans [1]; with Candida albicans [2]; in experiment [3]; in experiment [4]; in the experiment on Pichia kudriavzevii [5]; in the experiment with Pichia kudriavzevii [6]) was above 100 µg/mL in each case. In addition, the MIC in the experiment with Candida tropicalis [7] and against Candida tropicalis [8] was above 100 µg/mL in each case.

For `CC[C@@H](C)[C@H]1C(=O)NCC(=O)N(C)[C@@H](C(C)C)C(=O)N[C@@H](Cc2ccc(OC)cc2)C(=O)O[C@H](C)C(=O)N2CCCC[C@H]2C(=O)N(C)[C@@H](C(C)C)C(=O)N[C@@H](C(C)C)C(=O)N(C)[C@@H](CCO)C(=O)N(C)[C@@H]([C@@H](C)CC)C(=O)N1C`, the MIC (in the experiment on Candida albicans [1]; in the experiment with Candida albicans [2]; in experiment [3]; in experiment [4]; against Pichia kudriavzevii [5]; in the experiment with Pichia kudriavzevii [6]) was above 100 µg/mL in each case. Further, the MIC in the experiment on Candida tropicalis [7] and against Candida tropicalis [8] was above 100 µg/mL throughout.

With `CC[C@@H](C)[C@H]1C(=O)NCC(=O)N(C)[C@@H](C(C)C)C(=O)N[C@@H](Cc2ccc(OCc3ccc(Cl)cc3)cc2)C(=O)O[C@H](C)C(=O)N2CCCC[C@H]2C(=O)N(C)[C@@H](C(C)C)C(=O)N[C@@H](C(C)C)C(=O)N(C)[C@@H](CC(=O)O)C(=O)N(C)[C@@H]([C@@H](C)CC)C(=O)N1C`, the MIC is 100 µg/mL (≈ 80.8 µM) against Candida albicans [1]; above 100 µg/mL against Candida albicans [2]; above 100 µg/mL in experiment [3]; above 100 µg/mL in experiment [4]; above 100 µg/mL with Pichia kudriavzevii [5]; above 100 µg/mL against Pichia kudriavzevii [6]. Moreover, the MIC in the experiment on Candida tropicalis [7] and against Candida tropicalis [8] was above 100 µg/mL each time.

As to `CC[C@@H](C)[C@H]1C(=O)NCC(=O)N(C)[C@@H](C(C)C)C(=O)N[C@@H](Cc2ccc(OCc3ccccc3)cc2)C(=O)O[C@H](C)C(=O)N2CCCC[C@H]2C(=O)N(C)[C@@H](C(C)C)C(=O)N[C@@H](C(C)C)C(=O)N(C)[C@@H](CC(=O)O)C(=O)N(C)[C@@H]([C@@H](C)CC)C(=O)N1C`, the MIC is 50 µg/mL (≈ 41.6 µM) with Candida albicans [1]; above 100 µg/mL in the experiment with Candida albicans [2]; above 100 µg/mL in experiment [3]; above 100 µg/mL in experiment [4]; above 100 µg/mL against Pichia kudriavzevii [5]; above 100 µg/mL against Pichia kudriavzevii [6]. Besides, the MIC in the experiment on Candida tropicalis [7] and with Candida tropicalis [8] was above 100 µg/mL throughout.

`CC[C@@H](C)[C@H]1C(=O)NCC(=O)N(C)[C@@H](C(C)C)C(=O)N[C@@H](Cc2ccc(OC)cc2)C(=O)O[C@H](C)C(=O)N2CCCC[C@H]2C(=O)N(C)[C@@H](C(C)C)C(=O)N[C@@H](C(C)C)C(=O)N(C)[C@@H](CC(=O)N(CC)CC)C(=O)N(C)[C@@H]([C@@H](C)CC)C(=O)N1C`: the MIC (in the experiment with Candida albicans [1]; against Candida albicans [2]; in experiment [3]; in experiment [4]; with Pichia kudriavzevii [5]; against Pichia kudriavzevii [6]) was above 100 µg/mL throughout. Further, the MIC in the experiment with Candida tropicalis [7] and against Candida tropicalis [8] was above 100 µg/mL in each case.

Turning to `CC[C@@H](C)[C@H]1C(=O)NCC(=O)N(C)[C@@H](C(C)C)C(=O)N[C@@H](Cc2ccc(O)cc2)C(=O)O[C@H](C)C(=O)N2CCCC[C@H]2C(=O)N(C)[C@@H](C(C)C)C(=O)N[C@@H](C(C)C)C(=O)N(C)[C@@H](CC(=O)O)C(=O)N(C)[C@@H]([C@@H](C)CC)C(=O)N1C`, the MIC is above 100 µg/mL with Candida albicans [1]; 50 µg/mL (≈ 44.9 µM) in the experiment on Candida albicans [2]; 100 µg/mL (≈ 89.9 µM) in experiment [3]; above 100 µg/mL in experiment [4]; above 100 µg/mL against Pichia kudriavzevii [5]; 100 µg/mL (≈ 89.9 µM) against Pichia kudriavzevii [6]. Further, the MIC is above 100 µg/mL against Candida tropicalis [7] and 100 µg/mL (≈ 89.9 µM) in the experiment on Candida tropicalis [8].

With `C=CCOc1ccc(C[C@@H]2NC(=O)[C@H](C(C)C)N(C)C(=O)CNC(=O)[C@H]([C@H](C)CC)N(C)C(=O)[C@H]([C@@H](C)CC)N(C)C(=O)[C@H](CC(=O)O)N(C)C(=O)[C@H](C(C)C)NC(=O)[C@H](C(C)C)N(C)C(=O)[C@@H]3CCCCN3C(=O)[C@@H](C)OC2=O)cc1`, the MIC is 3.13 µg/mL (≈ 2.72 µM) in the experiment with Candida albicans [1]; 6.25 µg/mL (≈ 5.42 µM) in the experiment on Candida albicans [2]; 100 µg/mL (≈ 86.8 µM) in experiment [3]; 100 µg/mL (≈ 86.8 µM) in experiment [4]; 100 µg/mL (≈ 86.8 µM) against Pichia kudriavzevii [5]; above 100 µg/mL against Pichia kudriavzevii [6]. In addition, the MIC in the experiment with Candida tropicalis [7] and in the experiment with Candida tropicalis [8] was 100 µg/mL (≈ 86.8 µM) in each case.

In the case of `CC[C@H](C)[C@H]1C(=O)NCC(=O)N(C)[C@@H](C(C)C)C(=O)N[C@@H](Cc2ccc(OC)cc2)C(=O)N[C@@H](C)C(=O)N[C@H](C)C(=O)N2CCCC[C@H]2C(=O)N(C)[C@@H](C(C)C)C(=O)N[C@@H](C(C)C)C(=O)N(C)[C@@H](CC(=O)O)C(=O)N(C)[C@@H]([C@@H](C)CC)C(=O)N1C`, the MIC against Candida albicans [1] is 12.5 µg/mL (≈ 10.4 µM); against Candida albicans [2] it was above 100 µg/mL; in experiment [3], above 100 µg/mL; in experiment [4] it was 50 µg/mL (≈ 41.8 µM); against Pichia kudriavzevii [5], above 100 µg/mL; in the experiment on Pichia kudriavzevii [6] it was above 100 µg/mL. In addition, the MIC is 100 µg/mL (≈ 83.6 µM) in the experiment with Candida tropicalis [7] and above 100 µg/mL with Candida tropicalis [8].

As to `CC[C@H](C)[C@H]1C(=O)NCC(=O)N(C)[C@@H](C(C)C)C(=O)N[C@@H](Cc2ccc(OC)cc2)C(=O)N[C@@H](C)C(=O)N[C@@H](C)C(=O)N2CCCC[C@H]2C(=O)N(C)[C@@H](C(C)C)C(=O)N[C@@H](C(C)C)C(=O)N(C)[C@@H](CC(=O)O)C(=O)N(C)[C@@H]([C@@H](C)CC)C(=O)N1C`, the MIC (with Candida albicans [1]; with Candida albicans [2]; in experiment [3]; in experiment [4]; in the experiment on Pichia kudriavzevii [5]; against Pichia kudriavzevii [6]) was above 100 µg/mL throughout. The MIC in the experiment with Candida tropicalis [7] and with Candida tropicalis [8] was above 100 µg/mL each time.
